Measured values pooled from the literature.
Compare with care: the assays were run in different laboratories.
SCN1A: Sodium channel protein type 1 subunit alpha (SCN1A, Homo sapiens, UniProt P35498)
CDK5 with p25: Cyclin-dependent kinase 5, with p25 (CDK5, Homo sapiens, UniProt Q00535)

C[C@H]1O[C@H](O[C@H]2[C@H](O)[C@@H](O)[C@@H](O[C@H]3[C@H](O)[C@@H](O)C(O)O[C@@H]3CO)O[C@@H]2CO)[C@H](O)[C@@H](O)[C@@H]1N[C@H]1C=C(CO)[C@@H](O)[C@H](O)[C@H]1O (stereo partly shown) has an inhibition of 80.6% (Alpha-glucosidase MAL12 (MAL12, Saccharomyces cerevisiae S288c, UniProt P53341); enzyme activity; inhibitor; absorbance; 1000 µg/mL).
The inhibition of O=C1NC(=O)C(c2ccccc2)(c2ccccc2)N1 is reported as 0.654% (SCN1A; ion current; inhibitor; patch clamp; 3 µM).
For CNc1ncc2c(/C=C/C(=O)N3CCC(OC)CC3)nn(Cc3cccc(C(F)(F)F)c3)c2n1, the remaining activity was 89% (Cyclin-dependent kinase 5, with p35 (CDK5, Homo sapiens, UniProt Q00535); enzyme activity; inhibitor; radiometric; 1 µM).
CC(=O)c1c(C)c2cnc(Nc3ccc(N4CCNCC4)cn3)nc2n(C2CCCC2)c1=O has an activity vs control of 97% (CDK5 with p25; enzyme activity; inhibitor; ADP detection; 1 µM).
COc1cc(-c2cncc3c2CN(C)Cc2cc(N4CCNCC4)ccc2-3)cc(OC)c1OC has a remaining activity of 109% (CDK5 with p25; enzyme activity; inhibitor; 1 µM).
For Cc1nnc(SCC2=C(C(=O)O)N3C(=O)[C@@H](NC(=O)Cn4cnnn4)[C@H]3SC2)s1, the inhibition was 4.84% (SCN1A; ion current; inhibitor; patch clamp; 10 µM).
The remaining binding of C=CC(=O)N1CCC(COCC(=O)N2CCN(c3nc(-c4cnc(N)nc4C(F)F)nc(N4CCOC[C@@H]4C)n3)CC2)CC1 is reported as 95% (Receptor-interacting serine/threonine-protein kinase 2 (RIPK2, Homo sapiens, UniProt O43353); binding; competition with immobilised ligand; 1 µM).
CC(C)NCC(O)COc1cccc2ccccc12 (stereo not shown) gave an inhibition of 2.62% (SCN1A; ion current; inhibitor; patch clamp; 3 µM).
C[C@@H]1CC2=C(CN1Cc1cccc(C#N)c1)C(=O)N(Cc1ccc(Br)cc1)C1=NCCN12 gave a ΔTm of 17.7 °C (ATP-dependent Clp protease proteolytic subunit, mitochondrial (CLPP, Homo sapiens, UniProt Q16740); thermal stability; DSF; 670 µM).
Cc1cc([C@@H](C)Nc2ccccc2C(=O)O)c2nc(N3CCC(F)(F)CC3)c(C#N)c(=O)n2c1 gave a remaining binding of 97% (High affinity nerve growth factor receptor (NTRK1, Homo sapiens, UniProt P04629); binding; competition with immobilised ligand; 10 µM).
